{"source": "paper PMC5331736", "about": "(Drug testing and analysis, 2014)", "key": {"[1]": {"assay": "cis to trans isomerization in solution", "assay_type": "physicochemical", "settings": "acetonitrile only"}, "5-HT transporters (SERT)": {"target": "5-HT transporters (SERT) (Rattus norvegicus, UniProt P31652)", "sequence (P31652 whole entry)": "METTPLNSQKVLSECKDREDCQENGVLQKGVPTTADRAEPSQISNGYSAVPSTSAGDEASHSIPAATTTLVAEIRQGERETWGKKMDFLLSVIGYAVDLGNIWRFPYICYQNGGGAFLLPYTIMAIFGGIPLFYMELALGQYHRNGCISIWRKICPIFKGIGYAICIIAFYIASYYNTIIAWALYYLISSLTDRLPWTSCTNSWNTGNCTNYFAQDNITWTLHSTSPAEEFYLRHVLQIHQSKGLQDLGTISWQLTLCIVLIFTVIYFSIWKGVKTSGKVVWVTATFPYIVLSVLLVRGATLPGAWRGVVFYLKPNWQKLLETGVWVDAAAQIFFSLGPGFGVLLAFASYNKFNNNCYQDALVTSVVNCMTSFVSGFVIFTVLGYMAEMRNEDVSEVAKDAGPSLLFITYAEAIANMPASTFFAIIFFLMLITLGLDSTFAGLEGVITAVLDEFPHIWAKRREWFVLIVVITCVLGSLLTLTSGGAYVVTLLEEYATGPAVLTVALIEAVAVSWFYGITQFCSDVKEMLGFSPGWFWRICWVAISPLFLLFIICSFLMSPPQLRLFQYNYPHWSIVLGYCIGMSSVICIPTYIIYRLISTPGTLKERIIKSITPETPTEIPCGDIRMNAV", "assay": "Release assay at SERT, [3H]5-HT preloaded rat brain synaptosomes", "assay_type": "biochemical", "settings": "for releasing efficacy at SERT (in words): rat brain tissue", "how_it_was_run": "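Synaptosomes came from male Sprague-Dawley rat (250–300 g) brains after CO2 euthanasia. They were preloaded to steady state (1 h) with 5 nM [3H]5-HT in Krebs-phosphate buffer containing 1 μM reserpine, plus unlabelled blockers for the other transporters. Preloaded synaptosomes were added to test compound dilutions, and release was stopped by vacuum filtration. Retained radioactivity was measured by scintillation counting. Dose-response; mean ± SD, N = 3–4, triplicate.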"}, "[2]": {"target": "dopamine transporters (DAT) (Rattus norvegicus, UniProt P23977)", "sequence (P23977 whole entry)": "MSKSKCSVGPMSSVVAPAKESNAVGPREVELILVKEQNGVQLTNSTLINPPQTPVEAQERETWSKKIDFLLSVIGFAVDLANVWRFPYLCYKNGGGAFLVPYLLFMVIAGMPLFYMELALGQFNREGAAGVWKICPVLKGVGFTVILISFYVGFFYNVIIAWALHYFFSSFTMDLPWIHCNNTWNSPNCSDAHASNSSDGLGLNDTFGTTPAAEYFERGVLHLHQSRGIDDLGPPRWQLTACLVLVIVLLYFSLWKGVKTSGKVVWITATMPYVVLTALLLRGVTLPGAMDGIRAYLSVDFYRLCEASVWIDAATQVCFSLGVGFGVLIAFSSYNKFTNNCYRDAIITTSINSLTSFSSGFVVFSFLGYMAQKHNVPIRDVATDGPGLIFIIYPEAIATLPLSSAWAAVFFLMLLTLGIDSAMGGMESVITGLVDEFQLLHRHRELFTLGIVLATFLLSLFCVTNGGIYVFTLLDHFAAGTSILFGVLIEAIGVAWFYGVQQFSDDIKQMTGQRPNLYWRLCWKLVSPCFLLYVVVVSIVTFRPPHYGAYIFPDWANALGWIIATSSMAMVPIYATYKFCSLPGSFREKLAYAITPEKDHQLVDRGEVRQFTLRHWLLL", "assay": "Release assay at DAT, [3H]MPP+ preloaded rat brain synaptosomes", "assay_type": "biochemical", "settings": "(EC50 at DAT)^−1/(EC50 at SERT)^−1; higher value indicates greater DAT selectivity", "how_it_was_run": "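Male Sprague-Dawley rat (250–300 g) brain synaptosomes. DAT substrate was 9 nM [3H]MPP+ and SERT substrate 5 nM [3H]5-HT. Buffers held 1 μM reserpine, with unlabelled blockers of competing transporters. Synaptosomes were preloaded for 1 h in Krebs-phosphate buffer, then added to test compound. Filtration stopped release, and retained radioactivity was counted. The ratio comes from dose-response EC50s; N = 3–4, triplicate.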"}, "SERT": {"target": "SERT (Rattus norvegicus, UniProt P31652)", "sequence (P31652 whole entry)": "as the sequence (P31652 whole entry) above", "assay": "Uptake blocking at SERT", "assay_type": "biochemical", "settings": "subsequent experiments, data not shown"}}, "data": [{"smiles": "C[C@@H]1N=C(N)O[C@@H]1c1ccc2c(c1)OCO2", "note": "(racemic) [Cis-MDMAR, (±)-cis-3′,4′-Methylenedioxy-4-methylaminorex]", "values": [{"measurement": "cis to trans isomerization", "setting": "[1]", "result": "Isomerization did not occur"}, {"measurement": "releasing efficacy at SERT (in words)", "setting": "5-HT transporters (SERT)", "result": "fully efficacious releasing agents"}, {"measurement": "DAT/SERT ratio", "setting": "[2]", "result": 4.3}]}, {"smiles": "Cc1ccc([C@@H]2OC(N)=N[C@H]2C)cc1", "note": "(relative stereo) [Trans-DMAR, trans-4,4′-dimethylaminorex]", "values": [{"measurement": "uptake blocker efficacy at SERT", "setting": "SERT", "result": "fully efficacious as an uptake blocker"}, {"measurement": "maximal release at SERT", "setting": "5-HT transporters (SERT); efficacy, % of maximal release", "result": 75, "unit": "%"}, {"measurement": "releasing efficacy at SERT (in words)", "setting": "5-HT transporters (SERT)", "result": "partial releasing activity"}, {"measurement": "DAT/SERT ratio", "setting": "[2]", "result": 2.5}]}, {"smiles": "CNC(C)Cc1ccc2c(c1)OCO2", "note": "(single isomer, unassigned; (+)) [(+)-MDMA, (+)-3,4-methylenedioxymethamphetamine]", "values": [{"measurement": "DAT/SERT ratio", "setting": "[2]", "result": 0.6}]}, {"smiles": "Cc1ccc([C@H]2OC(N)=N[C@H]2C)cc1", "note": "(relative stereo) [Cis-DMAR, cis-4,4′-dimethylaminorex]", "values": [{"measurement": "releasing efficacy at SERT (in words)", "setting": "5-HT transporters (SERT)", "result": "fully efficacious releasing agents"}, {"measurement": "DAT/SERT ratio", "setting": "[2]", "result": 1.6}]}, {"smiles": "C[C@@H]1N=C(N)O[C@H]1c1ccc2c(c1)OCO2", "note": "(racemic) [Trans-MDMAR, (±)-trans-3′,4′-Methylenedioxy-4-methylaminorex]", "values": [{"measurement": "releasing efficacy at SERT (in words)", "setting": "5-HT transporters (SERT)", "result": "fully efficacious releasing agents"}, {"measurement": "DAT/SERT ratio", "setting": "[2]", "result": 2.0}]}]}
